Measurements: ChEMBL document CHEMBL1641462, “Synthesis and in vivo evaluation of ¹⁸F-fluoroethyl GF120918 and XR9576 as positron emission tomography probes for assessing the function of drug efflux transporters” (Bioorg Med Chem, 2011)

Columns and labels:
[1] = tested on: Lung; experiment: Biodistribution in FVB mouse lung assessed per gram of tissue at 1 to 4.8 MBq, iv after 60 mins; format: ADME, organism-based; settings: in vivo, 1 h
In short: (§1)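 Male FVB mice (8–10 weeks, 25–29 g) received tracer iv (1.0–4.8 MBq, 7.1–34 pmol). Killed by cervical dislocation at 5, 15, 30, 60 or 90 min. Blood taken by heart puncture; tissues dissected, weighed and gamma-counted. Activity decay-corrected to injection time and given as %ID/g; mean ± SD, n = 4 per time point.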

[2] = tested on: Brain; experiment: Ratio of AUC (0 to 60 mins) in P-gp/BCRP knockout mouse brain to AUC (0 to 60 mins) in wild type mouse brain at 2.8 to 5.6 MBq, iv; format: ADME, organism-based; settings: in vivo
[3] = tested on: Brain; experiment: Biodistribution in P-gp/BCRP knockout mouse brain at 3.3 to 4.9 MBq, iv after up to 60 mins; format: ADME, organism-based; settings: in vivo, 1 h
[4] = tested on: Kidney; experiment: Biodistribution in FVB mouse kidney assessed per gram of tissue at 1 to 4.8 MBq, iv after 60 mins; format: ADME, organism-based; settings: in vivo, 1 h; in short: as §1
[5] = tested on: Pancreas; experiment: Biodistribution in FVB mouse pancreas assessed per gram of tissue at 1 to 4.8 MBq, iv after 60 mins; format: ADME, organism-based; settings: in vivo, 1 h
In short: (§2)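 Male FVB mice (8–10 weeks, 25–29 g) given tracer 1.0–4.8 MBq/7.1–34 pmol iv; killed by cervical dislocation at set times (n = 4 per group). Blood by heart puncture; tissues dissected, weighed and gamma counted. Radioactivity decay-corrected to injection time, expressed as %ID/g, mean ± SD.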

[6] = tested on: Brain; experiment: Biodistribution in FVB mouse brain assessed per gram of tissue at 1 to 4.8 MBq, iv after 90 mins; format: ADME, organism-based; settings: in vivo, 1.5 h; in short: as §1
[7] = tested on: Pancreas; experiment: Biodistribution in FVB mouse pancreas assessed per gram of tissue at 1 to 4.8 MBq, iv after 5 mins; format: ADME, organism-based; settings: in vivo; in short: as §2
[8] = tested on: Blood; experiment: AUC (0 to 60 mins) in P-gp/BCRP knockout mouse blood at 2.8 to 5.6 MBq, iv; format: ADME, tissue-based
In short: (§3)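 Small-animal PET in male wild-type and knockout mice under isoflurane (1.0–1.5%), prone on the scanner bed. Tracer (2.8–5.6 MBq, 20–40 pmol) given iv, with or without co-injected GF120918 at 5 mg/kg. Dynamic 60-min list-mode scan. Decay-corrected SUV read from ROIs on brain, and on the ventricular cavity for blood. AUC taken over 0–60 min in SUV·min; n = 4 per group.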

[9] = tested on: Bone; experiment: Biodistribution in FVB mouse bone assessed per gram of tissue at 1 to 4.8 MBq, iv after 60 mins; format: ADME, organism-based, Bone element; settings: in vivo, 1 h; in short: as §1
[10] = tested on: Heart; experiment: Biodistribution in FVB mouse heart assessed per gram of tissue at 1 to 4.8 MBq, iv after 30 mins; format: ADME, organism-based; settings: in vivo, 0.5 h; in short: as §1
[11] = Biodistribution in FVB mouse small intestine assessed per gram of tissue at 1 to 4.8 MBq, iv after 90 mins; format: ADME, organism-based; settings: in vivo, 1.5 h; in short: as §2
[12] = tested on: Lung; experiment: Biodistribution in FVB mouse lung assessed per gram of tissue at 1 to 4.8 MBq, iv after 30 mins; format: ADME, organism-based; settings: in vivo, 0.5 h; in short: as §1
[13] = tested on: Heart; experiment: Biodistribution in FVB mouse heart assessed per gram of tissue at 1 to 4.8 MBq, iv after 60 mins; format: ADME, organism-based; settings: in vivo, 1 h; in short: as §1
[14] = tested on: Blood; experiment: Biodistribution in FVB mouse blood assessed per gram of tissue at 1 to 4.8 MBq, iv after 15 mins; format: ADME, organism-based; settings: in vivo, 0.25 h; in short: as §1
[15] = Fold increase in brain-to-blood ratio of drug level in FVB mouse at 1 to 4.8 MBq, iv co-administered with 5 mg/kg, iv of GF120918; settings: brain and blood, with GF120918, 5 mg/kg iv
[16] = tested on: Blood; experiment: AUC (0 to 60 mins) in wild type mouse blood at 2.8 to 5.6 MBq, iv; format: ADME, tissue-based; in short: as §3
[17] = tested on: Lung; experiment: Biodistribution in FVB mouse lung assessed per gram of tissue at 1 to 4.8 MBq, iv after 15 mins; format: ADME, organism-based; settings: in vivo, 0.25 h; in short: as §1
[18] = tested on: Brain; experiment: Biodistribution in FVB mouse brain assessed per gram of tissue at 1 to 4.8 MBq, iv after 60 mins; format: ADME, organism-based; settings: in vivo, 1 h; in short: as §1
[19] = tested on: Spleen; experiment: Biodistribution in FVB mouse spleen assessed per gram of tissue at 1 to 4.8 MBq, iv after 90 mins; format: ADME, organism-based; settings: in vivo, 1.5 h; in short: as §2
[20] = tested on: Kidney; experiment: Biodistribution in FVB mouse kidney assessed per gram of tissue at 1 to 4.8 MBq, iv after 5 mins; format: ADME, organism-based; settings: in vivo; in short: as §1
[21] = tested on: Pancreas; experiment: Biodistribution in FVB mouse pancreas assessed per gram of tissue at 1 to 4.8 MBq, iv after 90 mins; format: ADME, organism-based; settings: in vivo, 1.5 h; in short: as §2
[22] = tested on: Bone; experiment: Biodistribution in FVB mouse bone assessed per gram of tissue at 1 to 4.8 MBq, iv after 30 mins; format: ADME, organism-based, Bone element; settings: in vivo, 0.5 h; in short: as §1
[23] = tested on: Bone; experiment: Biodistribution in FVB mouse bone assessed per gram of tissue at 1 to 4.8 MBq, iv after 15 mins; format: ADME, organism-based, Bone element; settings: in vivo, 0.25 h; in short: as §1
[24] = tested on: Bone; experiment: Biodistribution in FVB mouse bone assessed per gram of tissue at 1 to 4.8 MBq, iv after 5 mins; format: ADME, organism-based, Bone element; settings: in vivo; in short: as §1
[25] = tested on: Muscle tissue; experiment: Biodistribution in FVB mouse muscle assessed per gram of tissue at 1 to 4.8 MBq, iv after 60 mins; format: ADME, organism-based; settings: in vivo, 1 h; in short: as §1
[26] = tested on: Brain; experiment: Biodistribution in P-gp knockout mouse brain at 3.3 to 4.9 MBq, iv after up to 60 mins; format: ADME, organism-based; settings: in vivo, 1 h
[27] = tested on: Brain; experiment: Biodistribution in FVB mouse brain assessed per gram of tissue at 1 to 4.8 MBq, iv after 15 mins; format: ADME, organism-based; settings: in vivo, 0.25 h; in short: as §1
[28] = tested on: Heart; experiment: Biodistribution in FVB mouse heart assessed per gram of tissue at 1 to 4.8 MBq, iv after 15 mins; format: ADME, organism-based; settings: in vivo, 0.25 h; in short: as §1
[29] = Biodistribution in FVB mouse small intestine assessed per gram of tissue at 1 to 4.8 MBq, iv after 30 mins; format: ADME, organism-based; settings: in vivo, 0.5 h; in short: as §2
[30] = tested on: Spleen; experiment: Biodistribution in FVB mouse spleen assessed per gram of tissue at 1 to 4.8 MBq, iv after 60 mins; format: ADME, organism-based; settings: in vivo, 1 h; in short: as §2
[31] = tested on: Heart; experiment: Biodistribution in FVB mouse heart assessed per gram of tissue at 1 to 4.8 MBq, iv after 5 mins; format: ADME, organism-based; settings: in vivo; in short: as §1
[32] = tested on: Liver; experiment: Biodistribution in FVB mouse liver assessed per gram of tissue at 1 to 4.8 MBq, iv after 90 mins; format: ADME, organism-based; settings: in vivo, 1.5 h; in short: as §1
[33] = tested on: Brain; experiment: Metabolic stability in FVB mouse brain assessed as recovery of radioactivity at 1 to 4.8 MBq, iv by HPLC analysis; format: ADME, organism-based; settings: in vivo
In short: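 Brain homogenate or plasma from tracer plus GF120918 (5 mg/kg) co-injected FVB mice deproteinized with equal volume ice-cold acetonitrile; radioactivity in supernatant, precipitate and HPLC waste gamma counted to give recovery, mean ± SD (n = 7).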

[34] = Biodistribution in FVB mouse small intestine assessed per gram of tissue at 1 to 4.8 MBq, iv after 60 mins; format: ADME, organism-based; settings: in vivo, 1 h; in short: as §2
[35] = tested on: Muscle tissue; experiment: Biodistribution in FVB mouse muscle assessed per gram of tissue at 1 to 4.8 MBq, iv after 30 mins; format: ADME, organism-based; settings: in vivo, 0.5 h; in short: as §1
[36] = tested on: Blood; experiment: Biodistribution in FVB mouse blood assessed per gram of tissue at 1 to 4.8 MBq, iv after 90 mins; format: ADME, organism-based; settings: in vivo, 1.5 h; in short: as §1

With `COc1cc(NC(=O)c2cnc3ccccc3c2)c(C(=O)Nc2ccc(CCN3CCc4cc(OC)c(OCC[18F])cc4C3)cc2)cc1OC` the Drug uptake [1] was 16.06 % ID/g, the “Ratio AUC” value [2] was 8.3 and the Activity [3] was “Active”. For the same molecule, the Drug uptake [4] was 11.29 % ID/g, the Drug uptake [5] was 12.45 % ID/g and the Drug uptake [6] was 0.1 % ID/g. For the same molecule, the Drug uptake [7] was 6.05 % ID/g, the AUC [8] was 33.9 SUV·min and the Drug uptake [9] was 1.62 % ID/g. It also gave a Drug uptake [10] of 2.86 % ID/g, a Drug uptake [11] of 24.45 % ID/g and a Drug uptake [12] of 17.89 % ID/g. For the same molecule, the Drug uptake [13] was 2.09 % ID/g, the Drug uptake [14] was 0.88 % ID/g and the Fold increase [15] was 10. For the same molecule, the AUC [16] was 33.2 SUV·min, the Drug uptake [17] was 20.55 % ID/g and the Drug uptake [18] was 0.1 % ID/g. The Drug uptake [19] was 7.42 % ID/g, the Drug uptake [20] was 18 % ID/g and the Drug uptake [21] was 13.56 % ID/g. It also gave a Drug uptake [22] of 1.45 % ID/g, a Drug uptake [23] of 1.85 % ID/g and a Drug uptake [24] of 2.17 % ID/g. The Drug uptake [25] was 0.92 % ID/g, the Activity [26] was “Active” and the Drug uptake [27] was 0.11 % ID/g. It also gave a Drug uptake [28] of 3.49 % ID/g, a Drug uptake [29] of 14.09 % ID/g and a Drug uptake [30] of 7.18 % ID/g. It also gave a Drug uptake [31] of 7.44 % ID/g, a Drug uptake [32] of 22.18 % ID/g and a Stability [33] of 92.5%. For the same molecule, the Drug uptake [34] was 22.42 % ID/g, the Drug uptake [35] was 1.04 % ID/g and the Drug uptake [36] was 0.57 % ID/g.

In the case of `COc1cc2c(cc1OC)CN(CCc1ccc(NC(=O)c3cccc4c(=O)c5cccc(OCC[18F])c5[nH]c34)cc1)CC2`, the Drug uptake [1] is reported as 6.16 % ID/g, the “Ratio AUC” value [2] is reported as 9 and the Activity [3] is reported as “Active”. It also gave a Drug uptake [4] of 23.44 % ID/g, a Drug uptake [5] of 15.14 % ID/g and a Drug uptake [6] of 0.13 % ID/g. The Drug uptake [7] was 6.12 % ID/g, the AUC [8] was 25 SUV·min and the Drug uptake [9] was 1.43 % ID/g. It also gave a Drug uptake [10] of 1.38 % ID/g, a Drug uptake [11] of 17.15 % ID/g and a Drug uptake [12] of 7.21 % ID/g. The Drug uptake [13] was 1.19 % ID/g, the Drug uptake [14] was 0.72 % ID/g and the Fold increase [15] was 10. The AUC [16] was 25.6 SUV·min, the Drug uptake [17] was 13.32 % ID/g and the Drug uptake [18] was 0.17 % ID/g. The Drug uptake [19] was 4.71 % ID/g, the Drug uptake [20] was 20.65 % ID/g and the Drug uptake [21] was 15.21 % ID/g. It also gave a Drug uptake [22] of 1.63 % ID/g, a Drug uptake [23] of 1.66 % ID/g and a Drug uptake [24] of 1.99 % ID/g. For the same molecule, the Drug uptake [25] was 0.53 % ID/g, the Activity [26] was “Active” and the Drug uptake [27] was 0.16 % ID/g. For the same molecule, the Drug uptake [28] was 2.43 % ID/g, the Drug uptake [29] was 7.6 % ID/g and the Drug uptake [30] was 5.74 % ID/g. The Drug uptake [31] was 6.65 % ID/g, the Drug uptake [32] was 14.82 % ID/g and the Stability [33] was 91.4%. It also gave a Drug uptake [34] of 12.48 % ID/g, a Drug uptake [35] of 0.62 % ID/g and a Drug uptake [36] of 0.36 % ID/g.
